# Where a name gives a salt, the structure may show the parent alone. Read-outs that look alike come from different tables or passages of the source.
# T1: hPEPT1 (Homo sapiens, UniProt P46059)
# T1 sequence (P46059 1-708): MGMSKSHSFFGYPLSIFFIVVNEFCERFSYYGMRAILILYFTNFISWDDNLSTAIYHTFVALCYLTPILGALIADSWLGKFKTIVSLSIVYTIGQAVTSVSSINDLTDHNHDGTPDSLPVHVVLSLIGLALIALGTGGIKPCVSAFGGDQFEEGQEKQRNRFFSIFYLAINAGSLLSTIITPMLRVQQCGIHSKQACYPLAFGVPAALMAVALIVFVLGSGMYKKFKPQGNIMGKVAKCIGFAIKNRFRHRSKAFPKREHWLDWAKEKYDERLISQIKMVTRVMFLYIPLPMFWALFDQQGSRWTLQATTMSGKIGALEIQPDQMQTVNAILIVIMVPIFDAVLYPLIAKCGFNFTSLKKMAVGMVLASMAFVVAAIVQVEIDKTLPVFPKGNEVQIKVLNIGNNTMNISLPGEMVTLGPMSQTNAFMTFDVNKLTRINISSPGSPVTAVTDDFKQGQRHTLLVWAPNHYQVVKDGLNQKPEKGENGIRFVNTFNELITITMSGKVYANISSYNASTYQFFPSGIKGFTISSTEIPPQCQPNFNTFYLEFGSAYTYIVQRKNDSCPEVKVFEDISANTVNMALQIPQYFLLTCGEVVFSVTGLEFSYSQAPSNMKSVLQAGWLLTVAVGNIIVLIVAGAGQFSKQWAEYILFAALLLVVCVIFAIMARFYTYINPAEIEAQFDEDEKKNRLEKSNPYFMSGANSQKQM
# B1: hVACVase (Homo sapiens) (protein)
# chain: SVTSAKVAVNGVQLHYQQTGEGDHAVLLLPGMLGSGETDFGPQLKNLNKKLFTVVAWDPRGYGHSRPPDRDFPADFFERDAKDAVDLMKALKFKKVSLLGWSDGGITALIAAAKYPSYIHKMVIWGANAYVTDEDSMIYEGIRDVSKWSERTRKPLEALYGYDYFARTCEKWVDGIRQFKHLPDGNICRHLLPRVQCPALIVHGEKDPLVPRFHADFIHKHVKGSRLHLMPEGKHNLHLRFADEFNKLAEDFLQ
# Columns and labels:
# hPEPT1 = molecular target: T1, hPEPT1; assay: [3H]Gly-Sar uptake inhibition in HeLa/hPEPT1 cells; assay type: cell-based
# How it was run: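 HeLa cells infected with hPEPT1 adenovirus 3 days before assay. Incubated 30 min at 37 °C in pH 6.0 MES uptake buffer with 10 μM Gly-Sar (0.1 μM [3H]) plus 0.05–5 mM test compound. Washed three times ice-cold, lysed in 0.1% SDS, scintillation counted. IC50 by nonlinear fitting; n=4.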
# Caco-2 monolayers = assay: Caco-2 monolayer permeability study; assay type: in vitro ADME; conditions: for Apparent apical-to-basolateral permeability coefficient (Papp): 200 μM, apical pH 6.0, basolateral pH 7.5, result in words (Figure 1)
# How it was run: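 Caco-2 cells grown on collagen-coated 3.0 μm-pore transwell inserts and used 22–23 days post-seeding; TEER checked before and after. After 15 min preincubation at 37 °C, apical MES buffer (pH 6.0) replaced with 200 μM test compound, basolateral HEPES buffer (pH 7.5). Basolateral aliquots taken at set intervals and replaced with fresh buffer; HPLC. Papp=(1/C0A)(dQ/dt), steady-state rate; triplicate.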
# HeLa/hPEPT1 cells = assay: Direct uptake in HeLa/hPEPT1 cells; assay type: cell-based, human; conditions: for remaining in donor solution after 1 h: direct uptake study, HeLa/hPEPT1 and normal HeLa cells
# How it was run: (§1)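 HeLa cells grown 5 days in 12-well plates; the hPEPT1 set was infected with hPEPT1 adenovirus 3 days before, and uninfected HeLa served as control. After a wash and 15 min preincubation in uptake buffer (pH 6.0, MES) at 37 °C, cells took 1 mM test compound for 60 min at 37 °C. Then washed ice-cold, sonicated, TFA-precipitated (7% final), HPLC; protein measured by DC assay; triplicate.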
# [1] = Hydrolysis in pH 6.0 uptake buffer; assay type: physicochemical; conditions: 37 °C, * no area decrease detected in HPLC after 2 h, ** less than 5% decrease after 2 h
# HeLa cells = assay: Direct uptake in normal HeLa cells; assay type: cell-based; conditions: 1 mM test compound, pH 6.0, 60 min
# How it was run: as §1
# [2] = Hydrolysis in pH 7.4 phosphate buffer; assay type: physicochemical
# How it was run: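 Test compound (200 mM DMSO stock) in 10 mM phosphate buffer, pH 7.4, at 37 °C. Sampled at 0, 5, 10, 30, 60 and 120 min, quenched in 0.1% TFA, HPLC. Pseudo-first-order k from ln(remaining) vs time; t1/2=0.693/k; triplicate.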
# [3] = cited from earlier work
# Caco-2 cell homogenates = assay: Hydrolysis in Caco-2 cell homogenates; assay type: in vitro ADME; conditions: 500 μg/mL protein, 37 °C; * no area decrease detected in HPLC after 2 h
# rat jejunum = assay: In situ single-pass rat jejunum perfusion; assay type: in vivo; conditions: 0.1 mM, pH 6.5, compared to co-perfused metoprolol; result in words (Figure 3)
# How it was run: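 Male Wistar rats, 250–280 g, fasted 12–18 h, anesthetized i.m. with ketamine-xylazine; ~10 cm jejunal segment cannulated in situ at 37 °C. Perfused at 0.2 mL/min with pH 6.5 MES buffer containing 0.1 mM test compound, 0.4 mg/mL metoprolol and phenol red. Samples every 10 min for 1 h after 1 h steady state; HPLC. […], outlet corrected by phenol red; n=4.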
# HeLa cell homogenates = assay: Hydrolysis in HeLa cell homogenates; assay type: in vitro ADME; conditions: 500 μg/mL protein, 37 °C; * no area decrease detected in HPLC after 2 h
# [4] = substrate: CC(C)[C@H](N)C(=O)OCCOCn1cnc2c(=O)[nH]c(N)nc21; assay: hVACVase-mediated hydrolysis; assay type: biochemical, human; conditions: other: recombinant hVACVase, 50 mM HEPES pH 7.4, 37 °C
# [5] = substrate: CC(C)[C@H](N)C(=O)OCc1cccc(NC(=N)N)c1; assay: hVACVase-mediated hydrolysis; assay type: biochemical, human; conditions: other: recombinant hVACVase, 50 mM HEPES pH 7.4, 37 °C
# [6] = substrate: CC[C@H](C)[C@H](N)C(=O)OCc1cccc(N=C(N)N)c1; assay: hVACVase-mediated hydrolysis; assay type: biochemical, human; conditions: other: recombinant hVACVase, 50 mM HEPES pH 7.4, 37 °C
# [7] = substrate: NC(N)=Nc1cccc(COC(=O)[C@@H](N)Cc2ccccc2)c1; assay: hVACVase-mediated hydrolysis; assay type: biochemical, human; conditions: other: recombinant hVACVase, 50 mM HEPES pH 7.4, 37 °C
molecule,measurement,setting,value
"CC[C@H](C)[C@H](N)C(=O)OCc1ccccc1 [Ile-OBz, L-Isoleucine benzyl ester 4-toluenesulfonate salt]",IC50,hPEPT1,1050 ± 130 µM
D-Valine [3-[(aminoiminomethyl)amino]phenyl]methyl ester [D-Val-3-HPG],Apparent apical-to-basolateral permeability coefficient (Papp),Caco-2 monolayers,no transport
same,Stability in apical side during Caco-2 permeability study,Caco-2 monolayers; percentage of ester form in donor solution at 120 min,98.8 ± 0.1%
CC(C)[C@H](N)C(=O)OCCOCn1cnc2c(=O)nc(N)[nH]c21 [valacyclovir],remaining in donor solution after 1 h,HeLa/hPEPT1 cells,> 95%
same,hPEPT1/control,HeLa/hPEPT1 cells; ratio of uptake in HeLa/hPEPT1 cells to uptake in normal HeLa cells (fold),> 25
same,"Half-lives, pH 6 buffer",[1],stable ^*
same,"uptake, HeLa cells",HeLa cells,< 0.2 nmol/mg in 60 min
same,half-life at 200 µM,"[2]; phosphate buffer, pH 7.4",13.8 ± 0.417 h
same,oral bioavailability,[3],more than 50%
"N[C@@H](Cc1ccccc1)C(=O)OCc1ccccc1 [Phe-OBz, L-phenylalanine benzyl ester hydrochloride]",IC50,hPEPT1,> 3000 µM
CC1CNc2c(cccc2S(=O)(=O)N[C@@H](CCCNC(=N)N)C(=O)N2CC[C@@H](C)C[C@@H]2C(=O)O)C1 (stereo partly drawn) [argatroban],oral bioavailability,"[3]; in vivo, po",low oral bioavailability
"CC(C)[C@H](N)C(=O)OCc1ccccc1 [Val-OBz, L-valine benzyl ester hydrochloride]",IC50,hPEPT1,390 ± 40 µM
CC(C)[C@H](N)C(=O)OCC(CO)OCn1cnc2c(=O)nc(N)[nH]c21 (stereo partly drawn) [valganciclovir],oral bioavailability,[3],more than 50%
CC(=O)N[C@H]1[C@H]([C@H](O)[C@H](O)CO)OC(C(=O)O)=C[C@@H]1N=C(N)N [zanamivir],oral bioavailability,[3]; result in words,low oral bioavailability
"N=C(N)Nc1cccc(CO)c1 [3-HPG, [3-(hydroxymethyl)phenyl]guanidine]",remaining in donor solution after 1 h,HeLa/hPEPT1 cells,> 95%
same,"Half-lives, Caco-2 cell homogenates",Caco-2 cell homogenates,stable ^*
same,"Half-lives, pH 6 buffer",[1],stable ^*
same,"Effective permeability (Peff), rat jejunum",rat jejunum,very low
same,"Half-lives, pH 7.4 buffer","[2]; 10 mM phosphate buffer pH 7.4, 37 °C, * no area decrease detected in HPLC after 2 h",stable ^*
same,"Half-lives, HeLa cell homogenates",HeLa cell homogenates,stable ^*
"NC(N)=Nc1cccc(COC(=O)[C@@H](N)Cc2ccccc2)c1 [Phe-3-HPG, L-Phenylalnine [3-[(aminoiminomethyl)amino]phenyl]methyl ester]",remaining in donor solution after 1 h,HeLa/hPEPT1 cells,> 80%
same,Apparent apical-to-basolateral permeability coefficient (Papp),Caco-2 monolayers,didn’t show significantly different permeability than 3-HPG
same,"Half-lives, pH 6 buffer",[1],stable ^**
B1,Km,[4],68 ± 4 µM
same,Vmax,[4],120 µmol/min/mg
same,kcat,[4],58 ± 1 s⁻¹
same,kcat/Km,[4],850000 ± 66000 M⁻¹ s⁻¹
same,Km,[5],46 ± 5 µM
same,Vmax,[5],321 µmol/min/mg
same,kcat,[5],154 ± 4 s⁻¹
same,kcat/Km,[5],3.37e+06 ± 460000 M⁻¹ s⁻¹
same,Km,[6],9.0 ± 1.2 µM
same,Vmax,[6],30 µmol/min/mg
same,kcat,[6],14 ± 1 s⁻¹
same,kcat/Km,[6],1.58e+06 ± 260000 M⁻¹ s⁻¹
same,Km,[7],207 ± 16 µM
same,Vmax,[7],718 µmol/min/mg
same,kcat,[7],345 ± 8 s⁻¹
same,kcat/Km,[7],1.66e+06 ± 160000 M⁻¹ s⁻¹
